Bioassay records from PubChem.
UBC13 polyUb = UBC13 polyubiquitin chain formation inhibitors, primary screen, biochemical, TR-FRET, uHTS; Ubiquitin-conjugating enzyme E2 N (Homo sapiens), P61088; inhibition, % at 20 µM; hit rate 0.47% among 330,000; AID 485273, 2010; in the data active means inhibition above about 45%, passing the limit was not always enough
proCasp7 act = procaspase-7 activators, primary screen, counter-screen for procaspase-3 activator project, biochemical, absorbance, HTS, human. recombinant procaspase-7, Ac-DEVD-pNA absorbance 405 nm; D23A/D198A/D206A triple mutant, cannot self-cleave; scale: DMSO 0, 5 µM enzyme 100. activation, % at 8.5 µM. Caspase-7 (Homo sapiens), P55210. hit rate 0.093% among 330,000;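 active means percent activation above the screen-wide mean plus 3 SD, cut at about 25% in these data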
Target sequence (P55210 whole entry D23A/D198A/D206A): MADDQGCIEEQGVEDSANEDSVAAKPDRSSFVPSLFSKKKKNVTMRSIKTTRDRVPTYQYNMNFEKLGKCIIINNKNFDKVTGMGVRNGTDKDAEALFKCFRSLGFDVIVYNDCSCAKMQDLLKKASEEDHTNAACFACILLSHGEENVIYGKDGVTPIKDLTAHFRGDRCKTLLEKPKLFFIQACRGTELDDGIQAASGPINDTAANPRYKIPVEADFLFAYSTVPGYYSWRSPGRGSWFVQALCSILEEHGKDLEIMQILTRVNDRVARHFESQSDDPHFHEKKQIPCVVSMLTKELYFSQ
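Assay system: Uncleavable procaspase-7 mutant enzyme / Input: 2 µM procaspase-7 mutant as dispensed / Dosing: single nominal 8.5 µM compound dose, 0.8% DMSO final / Timing: 1 h enzyme–compound preincubation and 2 h substrate reaction, both 25 °C / Detection: p-Nitroaniline absorbance at 405 nm, read at 0 and 120 min / Replication: singlicate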
IDE act = human IDE activators in live cells, primary screen, fluorescence polarization, HEK cells, FAbeta-B substrate. Insulin-degrading enzyme (Homo sapiens), P14735. FAbeta-B cleavage; 0% vehicle, 100% cell-free pure enzyme wells. activation, % at 5.96 µM. hit rate 0.073% among 340,000;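 active means activation above the mean of all tested compounds plus 3 SD, set per screening campaign, cut at about 17% in these data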
proCasp3 act = activators of human procaspase-3 D3A mutant, primary screen, biochemical, absorbance, PC-3 D3A mutant, single concentration; Caspase-3 (Homo sapiens), P42574; recombinant procaspase-3 D3A, Ac-DEVD-pNA absorbance 405 nm; activation, % at 8.5 µM; hit rate 0.11% among 330,000; AID 463141, 2010;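 active means activation above the mean of all tested compounds plus 3 SD, cut at about 21% in these data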;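 further: 0% = DMSO alone and 100% = DMSO wells spiked with extra 5 µM PC-3 D3A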
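Compound: 8.5 µM single point, 0.8% DMSO / Material: Autoprocessing-dead procaspase-3 D3A mutant enzyme / Timing: 1 h preincubation plus 2 h reaction at 25 °C / Medium: Zinc-free HEPES/NaCl buffer with 0.01% Triton X-100 at pH 7.4 / Technique: 405 nm absorbance of p-nitroaniline, reads at 0 and 120 min / Repeats: one well per compound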
IDE inh = human IDE inhibitors in live cells, primary screen, fluorescence polarization, HEK cells, FAbetaB substrate; Insulin-degrading enzyme (Homo sapiens), P14735; hit rate 0.41% among 320,000; AID 434962, 2010; inhibition, % at 5.59 µM; FAbetaB cleavage;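 active means percent inhibition above the average of all tested compounds plus 3 SD, set per screening campaign, cut at about 16% in these data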;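 further: IDE supplied by intact live HEK cells; FP after avidin binding of uncleaved biotin substrate so inhibition keeps polarization high; 0% = DMSO wells and 100% = 60 µM reference IDE inhibitor Ii1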
PHOSPHO1 inh = PubChem AID 1565. Phosphoethanolamine/phosphocholine phosphatase (Homo sapiens), Q8TCT1. recombinant PHOSPHO1, absorbance phosphatase assay. inhibition, % at 13.3 µM. hit rate 1.1% among 290,000; in the data active means inhibition above about 60%
Target sequence (Q8TCT1 whole entry, looked up): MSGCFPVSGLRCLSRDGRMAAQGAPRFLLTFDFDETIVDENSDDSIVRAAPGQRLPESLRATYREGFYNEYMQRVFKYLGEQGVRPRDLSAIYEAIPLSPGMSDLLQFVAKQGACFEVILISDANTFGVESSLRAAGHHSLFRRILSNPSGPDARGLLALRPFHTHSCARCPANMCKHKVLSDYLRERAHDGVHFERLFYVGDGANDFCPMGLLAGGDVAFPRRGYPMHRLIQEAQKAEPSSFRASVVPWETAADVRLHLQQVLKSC
IDE inh confirm = human IDE inhibitors in live cells, confirmation, fluorescence polarization, HEK cells, FAbetaB substrate | inhibition, % at 5.59 µM | FAbetaB cleavage | hit rate 51% among 1,200 | shares compounds with IDE inh | AID 435028, 2010;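 active means mean inhibition across triplicate wells above the cutoff set by the earlier primary insulin-degrading enzyme screen, cut at about 16% in these data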;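 further: 0% = DMSO wells and 100% = 60 µM reference IDE inhibitor Ii1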
HEK cytotox = cytotoxicity in HEK cells, cytotoxicity control for IDE inhibitor project, cell-based, luminescence; shares compounds with IDE inh; HEK293 cytotoxicity, ATP luminescence; inhibition, % at 5.59 µM; hit rate 28% among 1,200; AID 449730, 2010; in the data active means inhibition above about 22%;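 further: 0% = vehicle wells and 100% = reference cytotoxic drug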
The depositor's hits bear a star. Compounds with a hit are over-represented: about 1.9% of the library has one in this group of screens.

CCn1c(SCc2ccc(C#N)cc2)nnc1-c1cccc(Cl)c1 was read as UBC13 polyUb 10, proCasp7 act -2, IDE act 3, proCasp3 act -5, IDE inh 3 and PHOSPHO1 inh 36.
For CC[n+]1c(/C=C/C=C/N(C(C)=O)c2ccccc2)sc2cc(OC)ccc21 the results were proCasp7 act -23, proCasp3 act -20, IDE inh 40*, PHOSPHO1 inh 6, IDE inh confirm 35* and HEK cytotox 63*.
For CC(C)(C)c1ccccc1NC(=O)c1ccc(-n2cncn2)c([N+](=O)[O-])c1 the results were UBC13 polyUb -2, proCasp7 act 0, IDE act -4, proCasp3 act -2 and IDE inh -3.
For C=CCn1c(C)cc(-c2csc(NC)n2)c1C the results were IDE act -2 and PHOSPHO1 inh -95.
Screening c1ccc2c(c1)CCN(c1ncnc3c1[nH]c1ccccc13)C2 returned UBC13 polyUb 4, proCasp7 act -3, IDE act -25, proCasp3 act -2, IDE inh 21*, PHOSPHO1 inh 17, IDE inh confirm 17* and HEK cytotox 80*.
`O=C1Cc2cc(S(=O)(=O)N3CCNCC3)ccc2N1` gave UBC13 polyUb -4, proCasp7 act 5, IDE act -1, proCasp3 act 6 and IDE inh 0.
For CC(C)=C(C#N)c1nc2ccccc2s1 the results were UBC13 polyUb 6, proCasp7 act -10, IDE act -5, proCasp3 act -2, IDE inh 38*, PHOSPHO1 inh -7, IDE inh confirm -3 and HEK cytotox 16.
Cc1ccc(NC(=O)C(C)Sc2nnc(-c3cccnc3)o2)cc1 (stereo unspecified) was read as UBC13 polyUb -4, proCasp7 act 17, IDE act 4, proCasp3 act 1, IDE inh -4 and PHOSPHO1 inh -22.
For CCN(CC)c1ccc2cc(-c3nc4ccccc4[nH]3)c(=O)oc2c1 the results were UBC13 polyUb -18, proCasp7 act -3, IDE act 25*, proCasp3 act -26, IDE inh 39*, PHOSPHO1 inh 7, IDE inh confirm 26* and HEK cytotox 50*.
O=C(CNC(=O)c1sc2ccccc2c1Cl)NCc1cccnc1 was read as UBC13 polyUb 0, proCasp7 act 3, IDE act -16, proCasp3 act 4, IDE inh 19*, PHOSPHO1 inh 35, IDE inh confirm 7 and HEK cytotox 9.
Screening CCCn1c(N)c(C(=O)CSc2nnc(-c3ccoc3C)n2C)c(=O)n(C)c1=O returned UBC13 polyUb 1, proCasp7 act -1, IDE act 3, proCasp3 act 5 and IDE inh 3.
For Cc1cc(C)c2c(=O)n(CC(=O)NC3CCCC3)sc2n1 the results were UBC13 polyUb -1, proCasp7 act -39, IDE act -50, proCasp3 act -22, IDE inh 27*, PHOSPHO1 inh -74, IDE inh confirm 2 and HEK cytotox 80*.
Screening O=C(OCCN1C(=O)c2cccc3c(N4CCOCC4)ccc(c23)C1=O)c1ccc(Cl)cc1Cl returned proCasp7 act -21, IDE act -46, proCasp3 act -24, IDE inh 49*, PHOSPHO1 inh 2, IDE inh confirm 48* and HEK cytotox 61*.
CC(=O)Nc1ccc(NC(=O)C(C)OC(=O)c2ccc(S(=O)(=O)N3CCCCCC3)cc2)cc1 (stereo unspecified) was read as UBC13 polyUb 11, proCasp7 act -1, IDE act 5, proCasp3 act 3 and IDE inh 4.
`CC1(C)Cc2c(C#N)c(N)n(-c3ccccc3)c(=S)c2CO1` gave UBC13 polyUb 0, proCasp7 act 9, proCasp3 act -13, IDE inh 5 and PHOSPHO1 inh 20.
Screening CN(c1ccccc1)c1ccc(/C=C/[N+](=O)[O-])cc1 returned proCasp7 act -29, IDE act -51, proCasp3 act -15, IDE inh 32*, PHOSPHO1 inh 11, IDE inh confirm 26* and HEK cytotox 117*.
`N#C/C(=C\c1ccc(N2CCCCC2)o1)C(N)=O` gave UBC13 polyUb -395, proCasp7 act -15, IDE act -50, proCasp3 act 2, IDE inh 32*, PHOSPHO1 inh 20, IDE inh confirm 50* and HEK cytotox 10.
Screening CN(C)S(=O)(=O)c1ccc(C(=O)N2CC(=O)Nc3ccc(F)cc3C2c2ccc(F)cc2)cc1 (stereo unspecified) returned UBC13 polyUb 5, proCasp7 act -2, IDE act -1, proCasp3 act 2, IDE inh 3 and PHOSPHO1 inh 42.
`CCCCCCN1C=CC=C/C1=C\C=C(C#N)C#N` gave UBC13 polyUb -44, proCasp7 act -18, proCasp3 act -22, IDE inh 25*, PHOSPHO1 inh 20, IDE inh confirm 35* and HEK cytotox 13.
Screening O=C(O)C1CC(O)CN1c1nc(Cl)ccc1[N+](=O)[O-] (stereo unspecified) returned UBC13 polyUb -13, proCasp7 act -8, IDE act 8, proCasp3 act 0, IDE inh 0 and PHOSPHO1 inh 8.
`C=CCNc1ncnc2c1[nH]c1ccc(C)cc12` gave UBC13 polyUb 8, proCasp7 act 0, IDE act -18, proCasp3 act 2, IDE inh 30*, PHOSPHO1 inh 6, IDE inh confirm 15 and HEK cytotox 35*.
